Measured values from ChEMBL document CHEMBL2385077, “Synthesis, local anaesthetic and antiarrhythmic activities of N-alkyl derivatives of proline anilides” (Eur J Med Chem, 2013).
Activity calls are given as the source filed them.

Key:
[1] = test system: Mus musculus; assay: Antiarrhythmic activity in iv dosed Swiss albino mouse assessed as inhibition of calcium chloride-induced cardiac arrhythmia after 15 mins; type: functional; conditions: Heart, 0.25 h
Outline: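 Swiss albino mice received compound i.v. at doses up to ½ LD50 (acute i.v. toxicity measured beforehand). Fifteen minutes later arrhythmia was provoked by i.v. calcium chloride (3%, 280 mg/kg). ED50 was taken as the mean effective dose preventing arrhythmia-associated mortality, and was determined only when below ½ LD50.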

[2] = Toxicity in iv dosed Swiss albino mouse after 72 hrs; type: organism-based; conditions: in vivo
Outline: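 Albino Swiss mice of both sexes, 18-22 g, received aqueous solutions via tail vein at increasing doses. Mortality and behavioural changes followed for 72 h. LD50 reported in mg/kg with range in parentheses.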

[3] = test system: Mus musculus; assay: Antiarrhythmic index, ratio of LD50 for Swiss albino mouse to ED50 for calcium chloride-induced Swiss albino mouse; type: functional, Heart
Outline: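 ED50 taken as mean effective dose preventing arrhythmia-associated death, reported only when below ½ LD50. LD50 from acute i.v. toxicity in mice. Index computed as LD50/ED50.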

[4] = test system: Oryctolagus cuniculus; assay: Surface anesthetic effect in New Zealand white rabbit assessed as time duration; type: functional
Outline: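 Rabbit corneal reflex test: 1% aqueous solution (0.25 ml) instilled into the conjunctival sac over 30 sec. Cornea touched with a pointer (up to 100 per series) at 8, 10, 12 and 15 min, then every 5 min. Six animals per compound; mean ± SEM.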

[5] = test system: Rattus norvegicus; assay: Anesthetic effect in Wistar rat assessed as time taken for blockage of muscle contraction by infiltration local anaesthetic activity assay; type: functional, Muscle tissue
Outline: (§1)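 Shaved lumbar back skin of Wistar rats; electrical stimulation threshold for surface muscle contraction found first (rectangular pulses, 0.36 to 14.0 V, 0.3 ms, 50 Hz). 0.5% compound in saline given as 0.2 ml intradermal plus 0.2 ml subcutaneous. Threshold re-measured at 3 and 5 min, then every 5 min until back to baseline. Depth is % threshold change from initial; >2-fold rise = 100% anaesthesia. Six rats per compound.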

[6] = test system: Rattus norvegicus; assay: Anesthetic effect in Wistar rat assessed as duration of blockage of muscle contraction by infiltration local anaesthetic activity assay; type: functional, Muscle tissue; outline: as §1
[7] = test system: Rattus norvegicus; assay: Anesthetic effect in Wistar rat assessed as duration of complete blockage of muscle contraction by infiltration local anaesthetic activity assay; type: functional, Muscle tissue; outline: as §1
[8] = test system: Rattus norvegicus; assay: Anesthetic effect in Wistar rat assessed as increase in threshold value by infiltration local anaesthetic activity assay relative to control; type: functional; outline: as §1
[9] = test system: Rattus norvegicus; assay: Anesthetic effect in Wistar rat assessed as increase in depth of anesthesia after 35 mins by infiltration local anaesthetic activity assay relative to control; type: functional, organism-based; outline: as §1

| Structure (SMILES) | ED50 [1] [mg/kg] | LD50 at 72 h [2] [mg/kg] | Ratio LD50/ED50 [3] | Time [4] [min] | Time [5] [min] | Time [6] [min] | Time [7] [min] | Activity [8] [%] | Activity [9] |
| --- | --- | --- | --- | --- | --- | --- | --- | --- | --- |
| CCCCN1CCCC1C(=O)Nc1ccc(Br)cc1Br.Cl (mixture of isomers) | 69 | 239 | 3.5 | – | – | – | – | – | – |
| CCCCN1CCCC1C(=O)Nc1ccc(Cl)cc1Cl.Cl (mixture of isomers) | > 16.3 | 32.5 | – | – | – | – | – | – | – |
| CCN1CCCC1C(=O)Nc1ccccc1C.Cl (mixture of isomers) | > 18.4 | 36.8 | – | – | – | – | – | – | – |
| Cc1ccccc1NC(=O)[C@@H]1CCCN1Cc1ccccc1.Cl | 10.9 | 35.5 | 3.3 | – | – | – | – | – | – |
| Cc1ccccc1NC(=O)[C@@H]1CCCN1C.Cl | > 16.3 | 32.5 | – | – | – | – | – | – | – |
| Cc1cc(C)c(NC(=O)C2CCCN2C2CCCCC2)c(C)c1.Cl (stereo not drawn) [CYCLOMECAINE] | 2.9 | 15 | 5.2 | 124.5 | – | – | – | – | – |
| Cc1ccc(NC(=O)C2CCCN2C2CCCCC2)c(C)c1.Cl (mixture of isomers) | 8.9 | 65 | 7.3 | 73.2 | 1 | 126.3 | – | – | – |
| CCN(CC)CC(=O)Nc1c(C)cccc1C [LIDOCAINE] | 7.7 | – | – | 37.8 | – | – | – | – | – |
| Cl.O=C(Nc1ccccc1Cl)C1CCCN1C1CCCCC1 (mixture of isomers) | 13.7 | 95 | 6.9 | 41.3 | – | – | – | – | – |
| CCCCCN1CCCC1C(=O)Nc1ccccc1C.Cl (mixture of isomers) | 5.5 | 32.5 | 5.9 | 59.8 | – | – | – | – | – |
| CCCCCCN1CCCC1C(=O)Nc1ccccc1C.Cl (mixture of isomers) | 5.6 | 35.5 | 6.3 | 75.7 | 1 | 115 | – | – | – |
| CCCCN1CCCC1C(=O)Nc1ccc(C)cc1C.Cl (mixture of isomers) | > 30 | 60 | – | 59 | – | – | – | – | – |
| CCCCN1CCCC1C(=O)Nc1ccccc1CC.Cl (mixture of isomers) | 7.1 | 30 | 4.2 | 12.7 | – | – | – | – | – |
| CCCCN1CCCC1C(=O)Nc1c(C)cccc1C.Cl (mixture of isomers) | > 4.6 | 9.2 | – | 57.5 | 1 | – | 20 | 90 | – |
| CCCCN1CCCC1C(=O)Nc1ccccc1C(F)(F)F.Cl (mixture of isomers) | 5.8 | 35.5 | 6.1 | 20.4 | – | – | – | – | – |
| CCCCN1CCCC1C(=O)Nc1ccccc1I.Cl (mixture of isomers) | 7.3 | 41 | 5.6 | 20.3 | – | – | – | – | – |
| CCCCN1CCCC1C(=O)Nc1ccccc1C.Cl (mixture of isomers) | 5.4 | 16.3 | 3 | 49.4 | 1 | – | 12.5 | – | – |
| CCCCN1CCCC1C(=O)Nc1ccccc1C (racemic) | – | – | – | – | – | – | – | – | inactive |
| CCCN1CCCC[C@H]1C(=O)Nc1c(C)cccc1C [ROPIVACAINE] | 3.7 | 14.1 | 3.8 | 58.4 | 1 | 80 | 58.8 | – | – |
| CCCCN1CCCCC1C(=O)Nc1c(C)cccc1C (stereo not drawn) [BUPIVACAINE] | 3.5 | 8.9 | 2.5 | 94 | 1 | 155 | 102.5 | – | – |
| Cc1ccccc1NC(=O)C1CCCN1C1CCCCC1.Cl (mixture of isomers) | > 6.5 | 12.9 | – | 46.5 | – | – | – | – | – |
